The source of these data is article PMC3983399 (Journal of Medicinal Chemistry, 2014).

Data set [1] deals with M14 melanoma cell line. Description: CellTiter-Glo viability assay, M14 cells. It is filed as cell-based. Summed up: (§1)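 Cells plated at 1250/well in serum-free medium (F12 for CHO-K1 and A549, DMEM for M14). Compounds given as 10-point 1:3 dilution series starting at 300 µM before addition, with gefitinib as assay control. Incubated 72 h at 37 °C, 5% CO2. CellTiter-Glo added, 15 min at room temperature, luminescence read. Normalized to media-only (0%) and 1% DMSO-treated cells (100%). Percent inhibition is the mean of three experiments ± SD.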

The test system of data set [2] is A549 nonsmall cell lung cancer cell line. Description: CellTiter-Glo viability assay, A549 cells. It counts as cell-based. The following applies: Homo sapiens, A549, read-out: Inhibition % @ 100 μM A549. In outline: as §1
On the technique in general: ATP-based viability assays read luminescence as a measure of living cells.

In data set [3] the test system is M14 cells. As to the kind of experiment: ApoTox-Glo triplex assay. It is filed as cell-based. The conditions noted are these: for cytotoxicity response / effect on cell viability (live cell protease): early time point (4 h); for time of caspase activity spike: time points 4, 24, 48, 72 h. In outline:
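M14 #5 cells, 1250/well in serum-free DMEM, preincubated 4 h at 37 °C, 5% CO2. Compounds (1:3 serial dilutions) incubated 4, 24, 48 and 72 h alongside ionomycin, terfenadine and panobinostat controls. Viability/cytotoxicity reagent (400 µM GF-AFC, 400 µM bis-AAF-R110 in reagent) 30 min at 37 °C; fluorescence Ex400/Em505 (live-cell protease) and Ex485/Em520 (dead-cell protease). Then Caspase-Glo 3/7, 30 min at room temperature, luminescence.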

For data set [4], the target named is HDAC2 (Homo sapiens, UniProt Q92769). Description: HDAC inhibition, HDAC2. It is filed as biochemical. The conditions noted are these: up to 100 μM, data not shown.
Sequence of HDAC2 (Q92769 whole entry): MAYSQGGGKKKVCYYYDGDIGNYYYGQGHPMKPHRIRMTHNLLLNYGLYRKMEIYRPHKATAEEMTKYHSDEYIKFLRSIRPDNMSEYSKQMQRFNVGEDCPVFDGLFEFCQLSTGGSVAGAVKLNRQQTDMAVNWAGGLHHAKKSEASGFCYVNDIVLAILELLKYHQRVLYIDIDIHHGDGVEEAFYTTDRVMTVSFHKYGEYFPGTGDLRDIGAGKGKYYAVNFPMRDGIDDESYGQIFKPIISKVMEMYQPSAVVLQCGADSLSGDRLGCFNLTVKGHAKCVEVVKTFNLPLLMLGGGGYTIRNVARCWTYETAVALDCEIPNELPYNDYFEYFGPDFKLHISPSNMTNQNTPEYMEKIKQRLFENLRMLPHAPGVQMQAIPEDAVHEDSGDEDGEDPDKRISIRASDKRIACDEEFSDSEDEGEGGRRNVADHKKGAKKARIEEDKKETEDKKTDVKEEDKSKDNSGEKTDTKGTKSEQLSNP
The target in data set [5] is T1, HDAC6 (Homo sapiens, UniProt Q9UBN7).
T1 sequence (Q9UBN7 1-1215): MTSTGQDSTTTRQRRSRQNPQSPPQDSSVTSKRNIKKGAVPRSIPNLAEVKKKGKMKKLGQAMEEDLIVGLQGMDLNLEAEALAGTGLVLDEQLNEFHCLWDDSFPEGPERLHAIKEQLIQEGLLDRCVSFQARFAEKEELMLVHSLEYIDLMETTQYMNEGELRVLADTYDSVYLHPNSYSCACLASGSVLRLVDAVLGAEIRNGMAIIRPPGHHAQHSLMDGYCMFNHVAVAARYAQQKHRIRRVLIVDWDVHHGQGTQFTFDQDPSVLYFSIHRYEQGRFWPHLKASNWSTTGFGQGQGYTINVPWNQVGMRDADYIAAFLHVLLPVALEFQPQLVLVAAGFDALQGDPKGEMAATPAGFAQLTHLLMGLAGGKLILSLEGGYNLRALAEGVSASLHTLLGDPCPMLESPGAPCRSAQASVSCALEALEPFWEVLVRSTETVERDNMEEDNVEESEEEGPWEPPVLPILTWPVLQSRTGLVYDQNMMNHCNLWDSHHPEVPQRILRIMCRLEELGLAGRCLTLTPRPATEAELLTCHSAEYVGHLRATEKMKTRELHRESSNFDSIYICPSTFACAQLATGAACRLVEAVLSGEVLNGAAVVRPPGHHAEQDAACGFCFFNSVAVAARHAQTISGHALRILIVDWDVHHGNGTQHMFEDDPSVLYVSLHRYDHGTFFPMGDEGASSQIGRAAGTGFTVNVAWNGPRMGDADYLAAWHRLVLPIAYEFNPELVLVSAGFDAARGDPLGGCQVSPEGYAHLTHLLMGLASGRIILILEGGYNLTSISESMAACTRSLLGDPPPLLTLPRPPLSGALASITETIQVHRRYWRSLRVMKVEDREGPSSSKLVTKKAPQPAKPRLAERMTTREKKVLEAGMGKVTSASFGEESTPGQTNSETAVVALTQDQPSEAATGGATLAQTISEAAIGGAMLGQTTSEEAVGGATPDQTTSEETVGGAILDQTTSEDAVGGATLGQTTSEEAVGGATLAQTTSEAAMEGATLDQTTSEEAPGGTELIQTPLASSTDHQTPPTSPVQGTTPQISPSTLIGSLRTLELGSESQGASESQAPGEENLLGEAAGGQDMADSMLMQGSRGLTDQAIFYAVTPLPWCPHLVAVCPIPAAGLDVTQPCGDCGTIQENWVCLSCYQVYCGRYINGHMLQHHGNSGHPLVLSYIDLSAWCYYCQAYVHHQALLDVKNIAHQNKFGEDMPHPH
Description: HDAC inhibition, HDAC6. The conditions noted are these: up to 100 μM, data not shown. It counts as biochemical.

Data set [6] deals with HDAC1 (Homo sapiens, UniProt Q13547). As to the kind of experiment: HDAC inhibition, HDAC1. It is filed as biochemical. The following applies: up to 100 μM, data not shown.
Sequence of HDAC1 (Q13547 whole entry, species assumed): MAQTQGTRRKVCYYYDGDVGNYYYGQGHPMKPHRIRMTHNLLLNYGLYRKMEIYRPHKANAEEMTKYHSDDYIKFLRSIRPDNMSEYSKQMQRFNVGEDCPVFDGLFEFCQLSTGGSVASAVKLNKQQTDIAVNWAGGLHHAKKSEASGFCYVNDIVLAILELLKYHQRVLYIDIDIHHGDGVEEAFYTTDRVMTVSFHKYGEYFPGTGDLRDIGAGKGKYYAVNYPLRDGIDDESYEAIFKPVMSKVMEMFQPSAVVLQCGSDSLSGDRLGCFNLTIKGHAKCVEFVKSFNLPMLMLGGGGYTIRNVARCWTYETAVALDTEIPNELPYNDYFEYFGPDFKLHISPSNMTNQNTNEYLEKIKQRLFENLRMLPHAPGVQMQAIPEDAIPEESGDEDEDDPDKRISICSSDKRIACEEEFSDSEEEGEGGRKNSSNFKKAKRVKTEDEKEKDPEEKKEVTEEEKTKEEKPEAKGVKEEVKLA
The test system of data set [7] is SKMEL-28 melanoma cell line. As to the kind of experiment: Hexosaminidase viability assay, SKMEL-28. It is filed as cell-based. The conditions noted are these: Homo sapiens, SK-MEL-28, read-out: IC50 SKMEL-28, text. Summed up:
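Cells in 96-well plates grown overnight, then treated 48 h with compound at 0–50 µM. Wells washed with PBS. Hexosaminidase substrate added for 30 min at 37 °C, followed by developer; absorbance read at 405 nm. Percent viability = (treated absorbance/control absorbance) × 100.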

The test system of data set [8] is melanoma cells with mutated Q61LNRAS and wild-type BRAF (M202 and M207). The following applies: up to 10 μM; cited from earlier work.

For orientation: inhibition means the drop in the measured response relative to a control, in per cent. As for `CCC[C@@H]1CNC(=O)C(=O)N1C[C@@H]1CCCN1C[C@H](Cc1ccc(O)cc1)N1C[C@@H](Cc2ccc(O)cc2)N(CC(CC)c2ccccc2)C(=O)C1=O` (some centres unmarked) [Compound 2], the inhibition at 100 µM in data set [1] (Homo sapiens, M14, read-out: Inhibition % @ 100 μM M14) is 14 ± 3%; in data set [2], 0%.

As to `O=C1NC[C@H](Cc2ccccc2)N(C[C@@H]2CCCN2C[C@@H](CC2CCCCC2)N2C[C@H](Cc3ccc(O)cc3)N(CCc3ccccc3)C(=O)C2=O)C1=O` [Compound 2155-14], in data set [3], the cytotoxicity response entry is “no markers for apoptosis and cytotoxicity”; the “effect on cell viability (live cell protease)” value (from here on “effect on cell viability”) is listed as “no effect on cell viability”; the “time of caspase activity spike” value stood at 24 h. Further, in data set [1] (100 μM), the “inhibition of M14 cell viability at highest tested concentration” value is listed as “not able to inhibit M14 cell viability fully”. Also, the HDAC2 inhibition entry in data set [4] is on record as “lack of HDAC inhibition”. The HDAC6 inhibition entry in data set [5] is recorded as “lack of HDAC inhibition”. Also, the HDAC1 inhibition result in data set [6] is “lack of HDAC inhibition”.

For `CCC[C@H]1CNC(=O)C(=O)N1C[C@@H]1CCCN1C[C@@H](CC1CCCCC1)N1C[C@H](Cc2ccc(O)cc2)N(CCc2ccccc2)C(=O)C1=O` [Compound 2155-17], in data set [1] (ratio of IC50), the “selectivity for M14 over A549 cells” value is “approximately 5 fold” and the “selectivity for M14 over CHO-K1 cells” value was “more than 10 fold”.

What is called IC50 is the concentration at which inhibition is half-maximal. For `O=C1NC[C@H](Cc2ccccc2)N(C[C@@H]2CCCN2C[C@H](Cc2ccccc2)N2C[C@H](Cc3ccc(O)cc3)N(CCC34CC5CC(CC(C5)C3)C4)C(=O)C2=O)C1=O` [Compound 2155-18], the half-inhibitory concentration (IC50) in data set [1] (Homo sapiens, M14, read-out: IC50 M14, Table 3, mean of three ± SD) was 890 ± 70 nM; in data set [7], 890 ± 70 nM. Moreover, the HDAC2 inhibition result in data set [4] is recorded as “lack of HDAC inhibition”. Besides, in data set [5], the HDAC6 inhibition result is “lack of HDAC inhibition”. Also, in data set [6], the HDAC1 inhibition result is “lack of HDAC inhibition”.

Regarding `C[C@H](CCC(=O)O)C[C@H](C)C[C@H](C)C(=O)/C=C(\O)[C@H](C)C[C@H](C)C/C=C/[C@@H](C)[C@@H](O)[C@@H](C)[C@@H](O)C[C@@H]1CC[C@@](C)([C@H]2CC[C@@](C)([C@@H](C)O)O2)O1` [ionomycin], in data set [3], the cytotoxicity response result is given as “strong cytotoxicity response”, the “effect on cell viability” value is “dose-dependent loss of viability” and the “time of caspase activity spike” value was “did not induce a spike in caspase activity”.

As to `Cc1[nH]c2ccccc2c1CCNCc1ccc(/C=C/C(=O)NO)cc1` [panobinostat], in data set [3], the cytotoxicity response entry is given as “no effect”, the “effect on cell viability” value is listed as “no effect” and the “time of caspase activity spike” value was in the range of 24 to 48 h.

With `CC(C)(C)c1ccc(C(O)CCCN2CCC(C(O)(c3ccccc3)c3ccccc3)CC2)cc1` (centres unmarked) [terfenadine], in data set [3], the cytotoxicity response entry was “cytotoxicity spike”, the “effect on cell viability” value was “early loss of cell viability” and the “time of caspase activity spike” value lay within 4 to 24 h.

For the molecule `CCCS(=O)(=O)Nc1ccc(F)c(C(=O)c2c[nH]c3ncc(-c4ccc(Cl)cc4)cc23)c1F` [vemurafenib], in data set [8], the “activity against M202 and M207 melanoma cells” value is “inactive”.
